Among the data in ChEMBL document CHEMBL4477178, “Biflorin, Isolated from the Flower Buds of Syzygium aromaticum L., Suppresses LPS-Induced Inflammatory Mediators via STAT1 Inactivation in Macrophages and Protects Mice from Endotoxin Shock” (J Nat Prod, 2016) are inhibition in vivo, inhibition and Activity values, retold here.

The structures appear in SMILES notation. Active and inactive are the calls of the source. The calls are words filed in the database; no cut-off is given here.

Assay [1] concerns Rattus norvegicus. Kind of assay: Antiinflammatory activity in Sprague-Dawley rat assessed as reduction in carrageenan induced paw edema at 10 mg/kg, ip administered 1 hr before carrageenan challenge measured at 3 hrs post challenge relative to control. The class given is functional. Summed up: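 SD rats given compound i.p. (5, 10 or 15 mg/kg) 1 h before subplantar injection of 1% carrageenan in saline (0.1 mL) into the right hind paw. Paw volume measured by plethysmometer at 1, 3 and 5 h. Edema compared with the carrageenan-only group; seven rats per group.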
Background: The carrageenan paw model is a standard test of acute inflammation.

Assay [2] relates to Rattus norvegicus. Briefly: Antiinflammatory activity in Sprague-Dawley rat assessed as inhibition of croton oil-induced ear edema at 10 mg/kg, ip administered 1 hr before croton oil challenge measured after 3 hrs post challenge relative to control. The class given is functional. In outline: (§1)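 Male SD rats given compound i.p. (5, 10 or 15 mg/kg) 1 h before topical croton oil (5% in 100 μL acetone) on the inner right ear; the left ear received acetone alone. After 3 h, rats were killed and 6 mm ear punches were taken and measured for thickness. Inhibition calculated relative to the croton-oil-only group; seven rats per group.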

Assay [3] concerns the target Signal transducer and activator of transcription 3 (Mus musculus) (UniProt P42227). Kind of assay: Inhibition of LPS-induced STAT3 phosphorylation at Y705 in C57BL/6 mouse peritoneal macrophages at 15 to 60 uM preincubated for 1 hr followed by LPS challenge for 60 mins by Western blot analysis. Summed up: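 Thioglycolate-elicited C57BL/6 peritoneal macrophages pretreated 1 h at 15, 30 or 60 μM, then LPS 10 μg/mL: 120 min for p-STAT1 Y701, 30 min for p-STAT1 S727, 60 min for p-STAT3 Y705. Western blot with phospho-specific and total STAT antibodies, β-actin control; three independent experiments.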
Background: In western blotting, separated proteins are transferred to a membrane and probed.

The target of assay [4] is Mitogen-activated protein kinase 1 and 3 (ERK2 and ERK1) (Mus musculus) (UniProt P63085+Q63844). Kind of assay: Inhibition of LPS-induced ERK1/2 phosphorylation in mouse RAW264.7 cells at 15 to 60 uM preincubated for 1 hr followed by LPS challenge for 30 mins by Western blot analysis. The assay is classed as cell-based. Summed up: (§2)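 RAW 264.7 pretreated 1 h at 15, 30 or 60 μM, then LPS 10 ng/mL for 30 min. Lysates Western-blotted for p-p38, p38, p-JNK, JNK, p-ERK, ERK with β-actin control; ECL, densitometry. Three independent experiments.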

The test system of assay [5] is RAW264.7. Kind of assay: Antiinflammatory activity in mouse RAW264.7 cell lysate assessed as inhibition of LPS-induced iNOS expression preincubated for 1 hr followed by LPS challenge for 24 hrs by Western blot analysis. The assay is classed as functional, cell-based. Summed up:
(§3)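 RAW 264.7 (DMEM, 10% FBS, 37 °C, 5% CO2) pretreated 1 h at 15, 30 or 60 μM, then LPS 10 ng/mL for 24 h. Lysates run on 10–12% SDS-PAGE, blotted to PVDF, probed with iNOS or COX-2 antibody (1:1000, overnight 4 °C), HRP secondary, ECL; densitometry vs β-actin. Mean ± SD of three independent experiments.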

Assay [6] concerns RAW264.7. Kind of assay: Antiinflammatory activity in mouse RAW264.7 cells assessed as inhibition of LPS-induced TNF-alpha production at 60 uM preincubated for 1 hr followed by LPS challenge for 24 hrs by ELISA method. The class given is functional. Summed up: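 RAW 264.7 cells in DMEM with 10% FBS, plated at 2 × 10^5 cells/mL and incubated overnight. Pretreated with compound (15, 30 or 60 μM) for 1 h, then LPS 10 ng/mL for 24 h. PGE2 measured by competitive colorimetric ELISA, TNF-α and IL-6 by ELISA, in diluted medium. NS-398 3 μM as positive control for PGE2. Mean ± SD, three independent experiments; IC50 given for PGE2.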
On the technique in general: In an ELISA, binding on a coated surface is turned into a signal by an enzyme label.

For assay [7], the system named is Peritoneal macrophage. Kind of assay: Antiinflammatory activity in C57BL/6 mouse peritoneal macrophages assessed as inhibition of LPS-induced TNF-alpha production at 60 uM preincubated for 1 hr followed by LPS challenge for 48 hrs by ELISA method. The assay is classed as functional. Particulars: C57BL/6, Peritoneal macrophage.
The test system of assay [8] is Peritoneal macrophage. Kind of assay: Antiinflammatory activity in C57BL/6 mouse peritoneal macrophages assessed as inhibition of LPS-induced IL-6 production at 60 uM preincubated for 1 hr followed by LPS challenge for 48 hrs by ELISA method. The following applies: C57BL/6, Peritoneal macrophage. The class given is functional.
In assay [9] the test system is RAW264.7. Briefly: Antiinflammatory activity in mouse RAW264.7 cell lysate assessed as inhibition of LPS-induced COX-2 expression preincubated for 1 hr followed by LPS challenge for 24 hrs by Western blot analysis. The assay is classed as functional, cell-based. In outline: as §3
Assay [10] has as its system RAW264.7. Briefly: Reduction in LPS-induced NF-kappa B activity in mouse RAW264.7 cells at 15 to 60 uM preincubated for 1 hr followed by LPS challenge for 12 hrs by luciferase reporter gene assay. The class given is cell-based.
The target of assay [11] is MAP kinase p38 (Mus musculus) (UniProt P47811+O08911+Q9WUI1+Q9Z1B7). Kind of assay: Inhibition of LPS-induced p38 MAPK phosphorylation in mouse RAW264.7 cells preincubated for 1 hr followed by LPS challenge for 30 mins by Western blot analysis. The class given is cell-based. Summed up: as §2
Assay [12] concerns Mus musculus. Briefly: In vivo inhibition of LPS-induced STAT1 phosphorylation at S727 in C57BL/6 mouse liver at 10 mg/kg, ip pretreated for 1 hr followed by LPS challenge for 6 hrs by Western blot analysis. The class given is functional, organism-based. In outline: (§4)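 Male C57BL/6 mice given 10 mg/kg i.p. or vehicle 1 h before LPS (Salmonella enterica, 25 mg/kg i.p.); liver collected 6 h after LPS, frozen at −80 °C. Liver mRNA by SYBR qRT-PCR normalized to β-actin; protein by Western blot for p-STAT1 (Y701, S727). Eight mice per group; mean ± SD.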

Assay [13] relates to RAW264.7. Kind of assay: Antiinflammatory activity in mouse RAW264.7 cells assessed as downregulation of LPS-induced TNF-alpha expression at 60 uM preincubated for 1 hr followed by LPS challenge for 6 to 12 hrs by luciferase reporter gene assay. The class given is functional, cell-based. Summed up: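 RAW 264.7 transiently cotransfected with promoter-luciferase construct (pGL3-iNOS, pGL3-COX-2 or pTNF-α-luc) plus phRL-TK internal control; 6 h after transfection pretreated 1 h with 60 μM, then LPS 10 ng/mL for 6 or 12 h. Cells washed in cold PBS, lysed, luciferase read. Mean ± SD, three independent experiments.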

The test system of assay [14] is Rattus norvegicus. Briefly: Antiinflammatory activity in Sprague-Dawley rat assessed as inhibition of croton oil-induced ear edema at 15 mg/kg, ip administered 1 hr before croton oil challenge measured after 3 hrs post challenge relative to control. The assay is classed as functional. Summed up:
as §1

In assay [15] the test system is RAW264.7. Briefly: Antiinflammatory activity in mouse RAW264.7 cells assessed as inhibition of LPS-induced TNF-alpha mRNA expression at 60 uM after 2 to 12 hrs by qRT-PCR method. The class given is functional, cell-based. Summed up: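 RAW 264.7 stimulated with LPS 10 ng/mL with or without 60 μM for 2, 4, 6 and 12 h. Total RNA (1 μg) reverse-transcribed with MuLV RT and random primer; SYBR green real-time qPCR with gene-specific primers, triplicate Ct normalized to β-actin. Mean ± SD, three independent experiments.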

The subject of assay [16] is Mus musculus. Briefly: Inhibition of LPS-induced COX-2 mRNA expression in C57BL/6 mouse liver at 10 mg/kg, ip pretreated for 1 hr followed by LPS challenge for 6 hrs by qRT-PCR method. The assay is classed as functional, organism-based. In outline: as §4

Sequence of Mitogen-activated protein kinase 1 and 3 (ERK2 and ERK1) (Mus musculus) (P63085 whole entry, looked up): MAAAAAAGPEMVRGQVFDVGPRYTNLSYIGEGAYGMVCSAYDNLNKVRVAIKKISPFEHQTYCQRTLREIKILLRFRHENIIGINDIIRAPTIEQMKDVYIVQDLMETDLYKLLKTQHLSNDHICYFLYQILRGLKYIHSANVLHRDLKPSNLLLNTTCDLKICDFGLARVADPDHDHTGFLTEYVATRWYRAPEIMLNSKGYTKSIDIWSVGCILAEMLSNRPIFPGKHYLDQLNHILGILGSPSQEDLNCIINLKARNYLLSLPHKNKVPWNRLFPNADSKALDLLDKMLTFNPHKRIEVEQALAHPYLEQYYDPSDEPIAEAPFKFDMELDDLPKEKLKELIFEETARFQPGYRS
Sequence of Mitogen-activated protein kinase 1 and 3 (ERK2 and ERK1) (Mus musculus) (Q63844 whole entry, looked up): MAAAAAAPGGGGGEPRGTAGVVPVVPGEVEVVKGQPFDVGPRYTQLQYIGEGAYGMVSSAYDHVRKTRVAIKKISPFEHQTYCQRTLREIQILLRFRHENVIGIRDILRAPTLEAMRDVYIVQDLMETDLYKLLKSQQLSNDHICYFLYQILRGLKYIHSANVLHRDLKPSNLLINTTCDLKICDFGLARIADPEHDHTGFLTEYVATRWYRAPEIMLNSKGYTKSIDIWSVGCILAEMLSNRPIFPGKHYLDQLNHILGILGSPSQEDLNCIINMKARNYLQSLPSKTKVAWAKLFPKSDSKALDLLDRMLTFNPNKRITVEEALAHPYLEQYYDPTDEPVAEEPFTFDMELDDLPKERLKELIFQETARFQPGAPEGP
Sequence of Signal transducer and activator of transcription 3 (Mus musculus) (P42227 whole entry): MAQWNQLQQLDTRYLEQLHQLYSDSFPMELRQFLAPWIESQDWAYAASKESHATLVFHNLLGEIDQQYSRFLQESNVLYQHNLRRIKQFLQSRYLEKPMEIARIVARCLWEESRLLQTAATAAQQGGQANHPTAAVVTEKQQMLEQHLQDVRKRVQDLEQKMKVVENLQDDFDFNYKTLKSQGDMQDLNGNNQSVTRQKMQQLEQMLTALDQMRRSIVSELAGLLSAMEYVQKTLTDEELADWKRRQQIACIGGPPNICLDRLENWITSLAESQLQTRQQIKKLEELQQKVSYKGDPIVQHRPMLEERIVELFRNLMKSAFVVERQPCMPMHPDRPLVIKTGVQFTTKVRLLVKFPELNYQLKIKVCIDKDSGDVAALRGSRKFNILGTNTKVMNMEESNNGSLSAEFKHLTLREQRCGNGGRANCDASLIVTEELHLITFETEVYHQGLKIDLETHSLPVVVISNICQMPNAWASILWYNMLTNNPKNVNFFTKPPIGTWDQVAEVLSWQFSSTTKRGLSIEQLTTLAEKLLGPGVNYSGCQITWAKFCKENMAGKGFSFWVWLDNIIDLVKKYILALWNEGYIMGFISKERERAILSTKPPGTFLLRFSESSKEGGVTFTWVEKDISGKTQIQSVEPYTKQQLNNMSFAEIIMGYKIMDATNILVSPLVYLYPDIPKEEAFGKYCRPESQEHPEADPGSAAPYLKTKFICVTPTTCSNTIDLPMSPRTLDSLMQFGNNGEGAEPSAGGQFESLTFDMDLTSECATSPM

A word on the inhibition in vivo: it is the drop in the measured response relative to a control, in per cent. The inhibition is the drop in the measured response relative to a control, in per cent. `Cc1cc(=O)c2c(O)c([C@@H]3O[C@H](CO)[C@@H](O)[C@H](O)[C@H]3O)c(O)cc2o1` [BIFLORIN]: the inhibition in vivo at 10 mg/kg is 48% in the assay on Rattus norvegicus [1] and 44.5% with Rattus norvegicus [2]. Also, the inhibition entry (in assay [3]; in the assay on Mus musculus [12]; with RAW264.7 [15]; in the assay with Mus musculus [16]) was “Active” each time. The inhibition result (in assay [4]; with RAW264.7 [10]) was “inactive” throughout. For the same compound, the inhibition result (in the assay on RAW264.7 [5]; in the assay on RAW264.7 [9]; in [11]) was “Dose-dependent effect” in each case. Further, the inhibition at 60 µM in the assay with RAW264.7 [6] was 75%; with Peritoneal macrophage [7], 77.5%; in the assay with Peritoneal macrophage [8] it was 61.1%. In the assay with RAW264.7 [13], the outcome was Active. Moreover, in the assay on Rattus norvegicus [14], the inhibition in vivo at 15 mg/kg was determined as 74.7%.
